Assay results reported in ChEMBL document CHEMBL1135739, “Radiolabeled amino acids for tumor imaging with PET: radiosynthesis and biological evaluation of 2-amino-3-[18F]fluoro-2-methylpropanoic acid and 3-[18F]fluoro-2-methyl-2-(methylamino)propanoic acid” (J Med Chem, 2002).

Key:
Rattus norvegicus [1] = species: Rattus norvegicus; assay: Radioactivity distribution in brain of normal fischer rat after injection of [18F]fluoro-2-methylpropanoic acid after 5 min.; assay type: ADME, organism-based; conditions: in vivo
Summary of the method: (§1)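 Normal male Fischer 344 rats (200–250 g), anesthetized with i.m. ketamine:xylazine (1:1), got ~85 μCi of tracer in 0.3 mL sterile water i.v. via tail-vein catheter. Groups of four were killed at 5, 30, 60 or 120 min. Tissues were weighed and gamma-counted against dose standards, and counts were decay-corrected to %ID/g. Results are mean ± standard error (n = 4), compared by one-way ANOVA.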

Rattus norvegicus [2] = species: Rattus norvegicus; assay: Radioactivity distribution in pancreas of normal fischer rat after injection of [18F]fluoro-2-methylpropanoic acid after 30 min.; assay type: ADME, organism-based; conditions: in vivo, 0.5 h
Summary of the method: (§2)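 Male Fischer 344 rats (200–250 g), fed ad libitum, anesthetized with intramuscular ketamine:xylazine (1:1, 0.1 mL/100 g). About 85 μCi tracer in 0.3 mL sterile water was given by tail-vein catheter. Groups of four were killed at 5, 30, 60 or 120 min. Tissues were weighed and gamma-counted against dose standards, decay-corrected, and expressed as %ID/g (mean ± standard error).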

Rattus norvegicus [3] = species: Rattus norvegicus; assay: Radioactivity distribution in heart of normal fischer rat after injection of [18F]fluoro-2-methylpropanoic acid after 120 min.; assay type: ADME, organism-based; conditions: in vivo, 2 h; summary of the method: as §1
Rattus norvegicus [4] = species: Rattus norvegicus; assay: Radioactivity distribution in blood of normal fischer rat after injection of [18F]fluoro-2-methylpropanoic acid after 5 min.; assay type: ADME, organism-based; conditions: in vivo; summary of the method: as §1
Rattus norvegicus [5] = species: Rattus norvegicus; assay: Radioactivity distribution in blood of tumor-bearing fischer rat after injection of [18F]fluoro-2-methylpropanoic acid after 120 min; assay type: ADME, organism-based; conditions: in vivo, 2 h
Summary of the method: (§3)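 Male Fischer 344 rats carried intracranial 9L gliosarcoma, implanted stereotactically (4×10^4 cells) and used 17–19 days later. Awake restrained rats got ~35 μCi of tracer in 0.3 mL sterile water by tail-vein injection and were killed at 5, 60 or 120 min. Tissues were weighed and gamma-counted, and counts were decay-corrected to %ID/g. Results are mean ± standard error; n = 4 at 5 and 120 min, n = 5 at 60 min.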

Rattus norvegicus [6] = species: Rattus norvegicus; assay: Radioactivity distribution in liver of tumor-bearing fischer rat after injection of [18F]fluoro-2-methylpropanoic acid after 120 min; assay type: ADME, organism-based; conditions: in vivo, 2 h
Summary of the method: (§4)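 Male Fischer 344 rats carried intracranial 9L gliosarcoma, stereotactically implanted (4×10^4 cells) and used 17–19 days later. Awake, restrained animals received about 35 μCi tracer in 0.3 mL sterile water via the tail vein and were killed at 5, 60 or 120 min (n = 4–5). Tissues were weighed, gamma-counted, decay-corrected and reported as %ID/g ± standard error.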

Rattus norvegicus [7] = species: Rattus norvegicus; assay: Radioactivity distribution in heart of normal fischer rat after injection of [18F]fluoro-2-methylpropanoic acid after 5 min.; assay type: ADME, organism-based; conditions: in vivo; summary of the method: as §1
Rattus norvegicus [8] = species: Rattus norvegicus; assay: Radioactivity distribution in testis of tumor-bearing fischer rat after injection of [18F]fluoro-2-methylpropanoic acid after 5 min; assay type: ADME, organism-based; conditions: in vivo
Summary of the method: (§5)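 Male Fischer rats had 4×10^4 9L gliosarcoma cells implanted stereotactically into the brain, 3 mm right of midline, 1 mm anterior to bregma, 5 mm deep. They were used 17–19 days later. Awake, restrained rats got ~35 μCi in 0.3 mL sterile water by tail vein and were killed at 5, 60 or 120 min. Tissues, tumor and contralateral brain were gamma-counted, decay-corrected, as %ID/g, mean ± SE, n = 4–5.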

Rattus norvegicus [9] = species: Rattus norvegicus; assay: Radioactivity distribution in spleen of normal fischer rat after injection of [18F]fluoro-2-methylpropanoic acid after 120 min.; assay type: ADME, organism-based; conditions: in vivo, 2 h
Summary of the method: (§6)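 Male Fischer 344 rats (200–250 g), fed ad libitum, under intramuscular ketamine:xylazine anesthesia, got ~85 μCi radiotracer in 0.3 mL sterile water by tail-vein catheter. Groups of four were killed at 5, 30, 60 or 120 min. Dissected tissues were weighed and gamma-counted with dose standards. Counts were decay-corrected and given as %ID/g, mean ± standard error. Tissues were compared by one-way ANOVA.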

Rattus norvegicus [10] = species: Rattus norvegicus; assay: Radioactivity distribution in tumor of tumor-bearing fischer rat after injection of [18F]fluoro-2-methylpropanoic acid after 60 min; assay type: ADME, organism-based; conditions: in vivo, 1 h; summary of the method: as §5
Rattus norvegicus [11] = species: Rattus norvegicus; assay: Radioactivity distribution in tumor of tumor-bearing fischer rat after injection of [18F]fluoro-2-methylpropanoic acid after 5 min; assay type: ADME, organism-based; conditions: in vivo; summary of the method: as §5
Rattus norvegicus [12] = species: Rattus norvegicus; assay: Radioactivity distribution in heart of normal fischer rat after injection of [18F]fluoro-2-methylpropanoic acid after 30 min.; assay type: ADME, organism-based; conditions: in vivo, 0.5 h; summary of the method: as §1
Rattus norvegicus [13] = species: Rattus norvegicus; assay: Radioactivity distribution in lung of normal fischer rat after injection of [18F]fluoro-2-methylpropanoic acid after 30 min.; assay type: ADME, organism-based; conditions: in vivo, 0.5 h; summary of the method: as §2
Rattus norvegicus [14] = species: Rattus norvegicus; assay: Radioactivity distribution in brain of normal fischer rat after injection of [18F]fluoro-2-methylpropanoic acid after 120 min.; assay type: ADME, organism-based; conditions: in vivo, 2 h; summary of the method: as §1
Rattus norvegicus [15] = species: Rattus norvegicus; assay: Radioactivity distribution in liver of normal fischer rat after injection of [18F]fluoro-2-methylpropanoic acid after 5 min.; assay type: ADME, organism-based; conditions: in vivo; summary of the method: as §2
Rattus norvegicus [16] = species: Rattus norvegicus; assay: Radioactivity distribution in lung of tumor-bearing fischer rat after injection of [18F]-fluoro-2-methylpropanoic acid after 5 min; assay type: ADME, organism-based; conditions: in vivo; summary of the method: as §4
Rattus norvegicus [17] = species: Rattus norvegicus; assay: Radioactivity distribution in liver of normal fischer rat after injection of [18F]fluoro-2-methylpropanoic acid after 30 min.; assay type: ADME, organism-based; conditions: in vivo, 0.5 h; summary of the method: as §2
Rattus norvegicus [18] = species: Rattus norvegicus; assay: Radioactivity distribution in lung of tumor-bearing fischer rat after injection of [18F]-fluoro-2-methylpropanoic acid after 120 min; assay type: ADME, organism-based; conditions: in vivo, 2 h; summary of the method: as §4
Rattus norvegicus [19] = species: Rattus norvegicus; assay: Radioactivity distribution in lung of normal fischer rat after injection of [18F]fluoro-2-methylpropanoic acid after 120 min.; assay type: ADME, organism-based; conditions: in vivo, 2 h; summary of the method: as §2
Rattus norvegicus [20] = species: Rattus norvegicus; assay: Radioactivity distribution in liver of tumor-bearing fischer rat after injection of [18F]fluoro-2-methylpropanoic acid after 5 min; assay type: ADME, organism-based; conditions: in vivo; summary of the method: as §4
Rattus norvegicus [21] = species: Rattus norvegicus; assay: Radioactivity distribution in blood of tumor-bearing fischer rat after injection of [18F]fluoro-2-methylpropanoic acid after 5 min; assay type: ADME, organism-based; conditions: in vivo; summary of the method: as §3
Rattus norvegicus [22] = species: Rattus norvegicus; assay: Radioactivity distribution in spleen of tumor-bearing fischer rat after injection of [18F]fluoro-2-methylpropanoic acid after 5 min; assay type: ADME, organism-based; conditions: in vivo; summary of the method: as §5
Rattus norvegicus [23] = species: Rattus norvegicus; assay: Radioactivity distribution in bone of normal fischer rat after injection of [18F]-fluoro-2-methylpropanoic acid after 30 min.; assay type: ADME, organism-based, Bone element; conditions: in vivo, 0.5 h; summary of the method: as §1
Rattus norvegicus [24] = species: Rattus norvegicus; assay: Radioactivity distribution in heart of tumor-bearing fischer rat after injection of [18F]fluoro-2-methylpropanoic acid after 5 min; assay type: ADME, organism-based; conditions: in vivo; summary of the method: as §3
Rattus norvegicus [25] = species: Rattus norvegicus; assay: Radioactivity distribution in tumor of tumor-bearing fischer rat after injection of [18F]fluoro-2-methylpropanoic acid after 120 min; assay type: ADME, organism-based; conditions: in vivo, 2 h; summary of the method: as §5
Rattus norvegicus [26] = species: Rattus norvegicus; assay: Radioactivity distribution in muscle of tumor-bearing fischer rat after injection of [18F]-fluoro-2-methylpropanoic acid after 5 min; assay type: ADME, organism-based, Muscle tissue; conditions: in vivo; summary of the method: as §4
Rattus norvegicus [27] = species: Rattus norvegicus; assay: Radioactivity distribution in testis of tumor-bearing fischer rat after injection of [18F]fluoro-2-methylpropanoic acid after 120 min; assay type: ADME, organism-based; conditions: in vivo, 2 h; summary of the method: as §5
Rattus norvegicus [28] = species: Rattus norvegicus; assay: Radioactivity distribution in liver of tumor-bearing fischer rat after injection of [18F]fluoro-2-methylpropanoic acid after 60 min; assay type: ADME, organism-based; conditions: in vivo, 1 h; summary of the method: as §4
Rattus norvegicus [29] = species: Rattus norvegicus; assay: Radioactivity distribution in lung of normal fischer rat after injection of [18F]fluoro-2-methylpropanoic acid after 5 min.; assay type: ADME, organism-based; conditions: in vivo; summary of the method: as §2
Rattus norvegicus [30] = species: Rattus norvegicus; assay: Radioactivity distribution in pancreas of tumor-bearing fischer rat after injection of [18F]-fluoro-2-methylpropanoic acid after 5 min; assay type: ADME, organism-based; conditions: in vivo; summary of the method: as §4
Rattus norvegicus [31] = species: Rattus norvegicus; assay: Radioactivity distribution in pancreas of tumor-bearing fischer rat after injection of [18F]-fluoro-2-methylpropanoic acid after 60 min; assay type: ADME, organism-based; conditions: in vivo, 1 h; summary of the method: as §4
Rattus norvegicus [32] = species: Rattus norvegicus; assay: Radioactivity distribution in brain of normal fischer rat after injection of [18F]fluoro-2-methylpropanoic acid after 30 min.; assay type: ADME, organism-based; conditions: in vivo, 0.5 h; summary of the method: as §1
Rattus norvegicus [33] = species: Rattus norvegicus; assay: Radioactivity distribution in testis of normal fischer rat after injection of [18F]fluoro-2-methylpropanoic acid after 30 min.; assay type: ADME, organism-based; conditions: in vivo, 0.5 h; summary of the method: as §6
Rattus norvegicus [34] = species: Rattus norvegicus; assay: Radioactivity distribution in muscle of tumor-bearing fischer rat after injection of [18F]fluoro-2-methylpropanoic acid after 60 min; assay type: ADME, organism-based, Muscle tissue; conditions: in vivo, 1 h; summary of the method: as §4

## CC(N)(C[18F])C(=O)O.Cl (centres undefined)
Rattus norvegicus [1]
  ID/g: 0.04%
Rattus norvegicus [2]
  ID/g: 2.93%
Rattus norvegicus [3]
  ID/g: 0.23%
Rattus norvegicus [4]
  ID/g: 0.53%
Rattus norvegicus [5]
  ID/g: 0.16%
Rattus norvegicus [6]
  ID/g: 0.25%
Rattus norvegicus [7]
  ID/g: 0.29%
Rattus norvegicus [8]
  ID/g: 0.22%
Rattus norvegicus [9]
  ID/g: 0.33%
Rattus norvegicus [10]
  ID/g: 1.96%
Rattus norvegicus [11]
  ID/g: 0.91%
Rattus norvegicus [12]
  ID/g: 0.29%
Rattus norvegicus [13]
  ID/g: 0.54%
Rattus norvegicus [14]
  ID/g: 0.05%
Rattus norvegicus [15]
  ID/g: 0.65%
Rattus norvegicus [16]
  ID/g: 0.84%
Rattus norvegicus [17]
  ID/g: 0.56%
Rattus norvegicus [18]
  ID/g: 0.24%
Rattus norvegicus [19]
  ID/g: 0.37%
Rattus norvegicus [20]
  ID/g: 0.77%
Rattus norvegicus [21]
  ID/g: 0.72%
Rattus norvegicus [22]
  ID/g: 0.72%
Rattus norvegicus [23]
  ID/g: 0.22%
Rattus norvegicus [24]
  ID/g: 0.4%
Rattus norvegicus [25]
  ID/g: 1.87%
Rattus norvegicus [26]
  ID/g: 0.39%
Rattus norvegicus [27]
  ID/g: 0.11%
Rattus norvegicus [28]
  ID/g: 0.66%
Rattus norvegicus [29]
  ID/g: 0.55%
Rattus norvegicus [30]
  ID/g: 5.31%
Rattus norvegicus [31]
  ID/g: 2.86%
Rattus norvegicus [32]
  ID/g: 0.05%
Rattus norvegicus [33]
  ID/g: 0.1%
Rattus norvegicus [34]
  ID/g: 0.31%
